Test results from ChEMBL document CHEMBL1145193, “Identification of substituted 6-amino-4-phenyltetrahydroquinoline derivatives: potent antagonists for the follicle-stimulating hormone receptor” (J Med Chem, 2005).

Columns and labels:
[1] = target: T1, Follicle-stimulating hormone receptor (Homo sapiens) (UniProt P23945); assay: In vitro inhibition of maximum response on CHO-K1 cells expressing human Follicle stimulating hormone receptor at 1E-5M; assay type: functional, cell-based
T1 sequence (whole entry): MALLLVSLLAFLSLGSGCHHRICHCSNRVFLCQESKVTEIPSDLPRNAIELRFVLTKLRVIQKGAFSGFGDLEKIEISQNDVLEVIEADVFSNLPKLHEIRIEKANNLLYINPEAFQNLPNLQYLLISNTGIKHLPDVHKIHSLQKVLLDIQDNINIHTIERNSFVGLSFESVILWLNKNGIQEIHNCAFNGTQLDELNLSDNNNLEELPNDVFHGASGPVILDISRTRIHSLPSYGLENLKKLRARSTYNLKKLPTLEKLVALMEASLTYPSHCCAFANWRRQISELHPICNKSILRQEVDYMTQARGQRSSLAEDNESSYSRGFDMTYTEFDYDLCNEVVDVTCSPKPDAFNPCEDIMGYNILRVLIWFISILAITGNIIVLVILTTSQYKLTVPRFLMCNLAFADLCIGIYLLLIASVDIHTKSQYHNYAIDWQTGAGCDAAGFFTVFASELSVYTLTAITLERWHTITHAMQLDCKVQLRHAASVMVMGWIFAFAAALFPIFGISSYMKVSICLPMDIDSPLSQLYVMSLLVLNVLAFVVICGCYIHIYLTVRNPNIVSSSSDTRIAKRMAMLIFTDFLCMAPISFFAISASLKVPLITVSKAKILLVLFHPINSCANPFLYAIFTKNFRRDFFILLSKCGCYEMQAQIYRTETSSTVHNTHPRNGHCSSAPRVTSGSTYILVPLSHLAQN

[2] = target: T2, Follicle-stimulating hormone receptor (Homo sapiens, UniProt P23945); assay: In vitro inhibition of maximum response on CHO-K1 cells expressing human Follicle stimulating hormone receptor; assay type: functional, cell-based
T2 sequence (P23945 whole entry): T1 sequence (whole entry)
Outline: (§1)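 Antagonist-mode assay in CHO cells expressing human FSH receptor with a luciferase reporter: cells are stimulated with FSH and test compound is added. IC50 values come from duplicate measurements and represent at least two independent experiments; the SD of pIC50 is typically below 0.2. Compounds are scored "n.a." (not active) where no antagonism is seen.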

[3] = target: T2, Follicle-stimulating hormone receptor; assay: In vitro inhibition of maximum response on CHO-K1 cells expressing human Follicle stimulating hormone receptor; Not active; assay type: functional, cell-based; outline: as §1
[4] = target: T2, Follicle-stimulating hormone receptor; assay: Effective concentration for maximum response on CHO-K1 cells expressing human Follicle stimulating hormone receptor; assay type: functional, cell-based
[5] = target: T2, Follicle-stimulating hormone receptor; assay: In vitro inhibition of maximum response evoked by cAMP on CHO-K1 cells expressing human Follicle stimulating hormone receptor; assay type: functional, cell-based
Outline: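 CHO cells stably expressing human FSH receptor, run in antagonist mode. The natural ligand FSH stimulates the receptor and the test compound is added. FSH-induced cAMP production is measured as the functional read-out in place of luciferase, and an IC50 is derived.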

Mus musculus = species: Mus musculus; assay: Inhibition of follicle growth (ovulation) in mouse at 10 uM concentration; assay type: functional
Outline: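 Ex vivo culture of immature mouse follicles in the presence of FSH, with or without test compound at 10 µM. Follicle growth is compared with FSH-only follicles, and ovulation is scored as % ovulated follicles.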

[6] = target: T3, Follicle-stimulating hormone receptor (Rattus norvegicus, UniProt P20395); assay: In vitro inhibition against maximum response evoked by cAMP in rat GFSHR-17 granulosa cell line; assay type: functional
T3 sequence (P20395 whole entry): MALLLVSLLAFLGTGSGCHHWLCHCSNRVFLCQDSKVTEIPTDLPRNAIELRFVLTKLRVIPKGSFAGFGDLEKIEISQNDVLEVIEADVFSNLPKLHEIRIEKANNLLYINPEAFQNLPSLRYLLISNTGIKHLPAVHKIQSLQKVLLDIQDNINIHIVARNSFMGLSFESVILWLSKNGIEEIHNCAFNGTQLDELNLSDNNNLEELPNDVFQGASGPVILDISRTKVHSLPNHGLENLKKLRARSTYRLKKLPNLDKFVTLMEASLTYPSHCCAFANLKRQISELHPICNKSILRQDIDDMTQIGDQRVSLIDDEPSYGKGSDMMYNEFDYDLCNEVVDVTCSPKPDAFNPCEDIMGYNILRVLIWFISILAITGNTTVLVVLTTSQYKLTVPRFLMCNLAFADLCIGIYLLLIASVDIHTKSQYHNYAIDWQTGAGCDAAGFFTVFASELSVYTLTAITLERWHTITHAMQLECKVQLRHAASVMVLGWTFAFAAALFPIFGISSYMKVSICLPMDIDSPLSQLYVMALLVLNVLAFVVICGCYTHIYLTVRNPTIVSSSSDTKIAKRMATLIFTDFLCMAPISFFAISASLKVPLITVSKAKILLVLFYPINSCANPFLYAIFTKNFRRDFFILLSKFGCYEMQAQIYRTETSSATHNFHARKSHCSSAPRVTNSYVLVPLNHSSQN
Outline: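 Granulosa cell line GFSHR-17, stably expressing rat FSH receptor, incubated with FSH plus test compound; read-out is inhibition of FSH-induced cAMP production, reported as IC50.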

Q: `CC(=O)N1c2ccc(C(=O)NCc3cccs3)cc2C(C)(c2ccccc2)CC1(C)C` (stereo not given) was tested. Which inhibition [1] did it give?
A: 25%

Q: `CC(=O)N1c2cc(C)c(NC(=O)c3ccc(-c4ccccc4)cc3)cc2C(C)(c2ccccc2)CC1(C)C` (stereo not given) was tested. Which IC50 [2] did it give?
A: 5 nM

Q: `CC(=O)N1c2ccc(NC(=O)c3ccc(-c4ccccc4)cc3)cc2C(C)(c2ccccc2)CC1(C)C` (single isomer, unassigned; isomer II) was tested. Which IC50 [2] did it give?
A: 4 nM

Q: `CC(=O)N1c2ccc(CNc3ccc(-c4ccccc4)cc3)cc2C(C)(c2ccccc2)CC1(C)C` (stereo not given) was tested. Which IC50 [3] did it give?
A: Not Active

Q: `CC(=O)N1c2ccc(NC(=O)c3ccc(-c4ccccc4)cc3)cc2C(C)(c2ccc(C)cc2)CC1(C)C` (stereo not given) was tested. Which IC50 [2] did it give?
A: 50 nM

Q: `CC(=O)N1c2ccc(NC(=O)COC(C)(C)C)cc2C(C)(c2ccccc2)CC1(C)C` (stereo not given) was tested. Which IC50 [2] did it give?
A: 76 nM

Q: Which IC50 [2] does the source give for `COc1ccccc1C1(C)CC(C)(C)N(C(C)=O)c2ccc(NC(=O)c3ccc(-c4ccccc4)cc3)cc21` (stereo not given) here?
A: 170 nM

Q: `CC(=O)N1c2ccc(OC(=O)c3ccc(-c4ccccc4)cc3)cc2C(C)(c2ccccc2)CC1(C)C` (stereo not given) was tested. Which IC50 [2] did it give?
A: 54 nM

Q: How did the IC50 [2] turn out when `CC(=O)N1c2ccc(NC(=O)c3ccc(Cl)cc3)cc2C(C)(c2ccccc2)CC1(C)C` (stereo not given) was run?
A: 31 nM

Q: `CC(=O)N1c2ccc(NC(=O)c3ccc(C(F)(F)F)cc3)cc2C(C)(c2ccccc2)CC1(C)C` (stereo not given) was tested. Which IC50 [2] did it give?
A: 7 nM

Q: Which IC50 [2] does the source give for `CC(=O)N1c2ccc(NC(=O)c3cccc(-c4ccccc4)c3)cc2C(C)(c2ccccc2)CC1(C)C` (stereo not given) here?
A: 9 nM

Q: Which IC50 [2] does the source give for `COc1ccc(CCNC(=O)c2ccc3c(c2)C(C)(c2ccccc2)CC(C)(C)N3C(C)=O)cc1` (stereo not given) here?
A: 1880 nM

Q: How did the EC50 [4] turn out when `CC(=O)N1c2ccc(N)cc2C(C)(c2ccccc2)CC1(C)C` (stereo not given) was run?
A: 4400 nM

Q: With `CC(=O)N1c2ccc(NCc3ccc(C(C)(C)C)cc3)cc2C(C)(c2ccccc2)CC1(C)C` (stereo not given) as the compound, how does the IC50 [2] read?
A: 930 nM

Q: `CC(=O)N1c2ccc(C(=O)Nc3ccc(-c4ccccc4)cc3)cc2C(C)(c2ccccc2)CC1(C)C` (stereo not given) was tested. Which inhibition [1] did it give?
A: 44%

Q: Which results are given for `CC(=O)N1c2ccc(NC(=O)c3ccc(-c4ccccc4)cc3)cc2C(C)(c2ccccc2)CC1(C)C` (stereo in doubt; 10)?
A: IC50 [5]: 10 nM; IC50 [2]: 28 nM; Inhibition (Mus musculus): 78%; IC50 [6]: 540 nM

Q: `CCCc1ccc(C(=O)Nc2ccc3c(c2)C(C)(c2ccccc2)CC(C)(C)N3C(C)=O)cc1` (stereo not given) was tested. Which IC50 [2] did it give?
A: 5 nM

Q: Which IC50 [2] does the source give for `CC(=O)N1c2ccc(NS(=O)(=O)Cc3ccccc3)cc2C(C)(c2ccccc2)CC1(C)C` (stereo not given) here?
A: 2800 nM

Q: How did the inhibition [1] turn out when `CC(=O)N1c2ccc(OCCc3ccccc3)cc2C(C)(c2ccccc2)CC1(C)C` (stereo not given) was run?
A: 80%

Q: How did the inhibition [1] turn out when `CC(=O)N1c2ccc(NC(=O)c3ccc(-c4ccc(C(C)(C)C)cc4)cc3)cc2C(C)(c2ccccc2)CC1(C)C` (stereo not given) was run?
A: 74%

Q: With `CC(=O)N1c2ccc(NC(=O)c3ccccc3-c3ccccc3)cc2C(C)(c2ccccc2)CC1(C)C` (stereo not given) as the compound, how does the IC50 [2] read?
A: 25 nM

Q: Which IC50 [2] does the source give for `CC(=O)N1c2ccc(NC(=O)c3ccc(-c4ccccc4)cc3)cc2C(C)(c2ccc(O)cc2)CC1(C)C` (stereo not given) here?
A: 240 nM

Q: For `CC(=O)N1c2ccc(NC(=O)Nc3ccccc3)cc2C(C)(c2ccccc2)CC1(C)C` (stereo not given), which IC50 [2] is on record?
A: 580 nM

Q: How did the IC50 [3] turn out when `CC(=O)N1c2ccc(NC(=O)c3ccc(-c4ccccc4)cc3)cc2C(C)(c2ccccc2)CC1(C)C` (single isomer, unassigned; isomer I) was run?
A: Not Active

Q: With `CC(=O)N1c2ccc(NC(=O)c3ccco3)cc2C(C)(c2ccccc2)CC1(C)C` (stereo not given) as the compound, how does the IC50 [2] read?
A: 27 nM

Q: `COc1cc(NC(=O)c2ccc(-c3ccccc3)cc2)cc2c1N(C(C)=O)C(C)(C)CC2(C)c1ccccc1` (stereo not given) was tested. Which IC50 [2] did it give?
A: 30 nM

Q: How did the IC50 [2] turn out when `CC(=O)N1c2ccc(OCc3ccc(-c4ccccc4)cc3)cc2C(C)(c2ccccc2)CC1(C)C` (stereo not given) was run?
A: 166 nM
